The target in assay [1] is Tropomyosin alpha-4 chain (Homo sapiens) (UniProt P67936). Kind of assay: Binding affinity to TPM4 in human NCI-H23 cells at 1 uM by mass spectrometry based pull down assay. The assay is classed as cell-based.
In assay [2] the target is Heterogeneous nuclear ribonucleoprotein H2 (Homo sapiens) (UniProt P55795). Briefly: Binding affinity to HNRNPH2 in human NCI-H23 cells at 1 uM by mass spectrometry based pull down assay. The assay is classed as cell-based.
In assay [3] the target is T1, 80S Ribosome (Homo sapiens) (UniProt P08865+P42677+P62753+P15880+P23396+P61247+P62701+P22090+P46782+P62081+P62241+P46781+P46783+P62280+P25398+P62277+P62263+P62841+P62244+P62249+P08708+P62269+P39019+P60866+P63220+P62266+P62847+P62851+P62854+P62979+P62857+P62273+P62861+P39023+P36578+P46777+Q02878+P18124+P62424+P62917+P32969+P27635+P62906+P62913+P30050+P26373+P40429+P50914+P61313+P18621+Q07020+Q02543+P84098+P46778+P35268+P62829+P62750+P83731+P61254+P61353+P46776+P46779+P47914+P62888+P62899+P62910+P49207+P42766+P18077+Q9Y3U8+P83881+P61927+P61513+P63173+P62891+P62945+P05388+P05386). Kind of assay: Binding affinity to RPL8 in human NCI-H23 cells at 1 uM by mass spectrometry based pull down assay. The class given is cell-based.

Assay [4] deals with Calmodulin-2 (Homo sapiens) (UniProt P0DP24). Kind of assay: Binding affinity to CALM2 in human NCI-H23 cells at 1 uM by mass spectrometry based pull down assay. The assay is classed as cell-based.
For assay [5], the target named is ADP-ribose glycohydrolase OARD1 (Homo sapiens) (UniProt Q9Y530). Kind of assay: Binding affinity to OARD1 in human NCI-H23 cells at 1 uM by mass spectrometry based pull down assay. The class given is cell-based.
The test system of assay [6] is NCI-H23. Briefly: Binding affinity to NDUFS3 in human NCI-H23 cells at 1 uM by mass spectrometry based pull down assay. The assay is classed as cell-based.
Assay [7] deals with Eukaryotic translation initiation factor 3 subunit I (Homo sapiens) (UniProt Q13347). Briefly: Binding affinity to EIF3I in human NCI-H23 cells at 1 uM by mass spectrometry based pull down assay. The assay is classed as cell-based.
The subject of assay [8] is NCI-H23. Briefly: Binding affinity to PSMA1 in human NCI-H23 cells at 1 uM by mass spectrometry based pull down assay. The class given is cell-based.
The target in assay [9] is Inosine-5'-monophosphate dehydrogenase 1 (Homo sapiens) (UniProt P20839). Kind of assay: Binding affinity to IMPDH1 in human NCI-H23 cells at 1 uM by mass spectrometry based pull down assay. The assay is classed as cell-based.
Assay [10] deals with Fructose-2,6-bisphosphatase TIGAR (Homo sapiens) (UniProt Q9NQ88). Briefly: Binding affinity to TIGAR in human NCI-H23 cells at 1 uM by mass spectrometry based pull down assay. The class given is cell-based.
Assay [11] concerns the target Protein disulfide-isomerase A4 (Homo sapiens) (UniProt P13667). Kind of assay: Binding affinity to PDIA4 in human NCI-H23 cells at 1 uM by mass spectrometry based pull down assay. The class given is cell-based.
Assay [12] addresses Cyclin-dependent kinase 5 (Homo sapiens) (UniProt Q00535). Briefly: Binding affinity to CDK5 in human NCI-H23 cells at 1 uM by mass spectrometry based pull down assay. The class given is cell-based.
The target in assay [13] is T2, Aurora kinase A (Homo sapiens) (UniProt O14965).
T2 sequence (whole entry): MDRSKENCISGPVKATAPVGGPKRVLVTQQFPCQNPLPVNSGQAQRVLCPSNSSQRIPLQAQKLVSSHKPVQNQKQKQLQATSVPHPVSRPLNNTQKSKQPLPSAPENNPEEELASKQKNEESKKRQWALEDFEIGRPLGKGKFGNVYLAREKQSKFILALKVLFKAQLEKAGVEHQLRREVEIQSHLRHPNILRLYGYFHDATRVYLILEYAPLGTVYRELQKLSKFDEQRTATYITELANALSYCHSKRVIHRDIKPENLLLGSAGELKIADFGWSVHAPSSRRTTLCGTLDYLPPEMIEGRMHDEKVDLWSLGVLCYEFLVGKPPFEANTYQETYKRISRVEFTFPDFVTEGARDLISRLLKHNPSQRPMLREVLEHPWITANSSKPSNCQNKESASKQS
Briefly: Binding affinity to AURKA in human NCI-H23 cells at 1 uM by mass spectrometry based pull down assay. The assay is classed as cell-based.

The target in assay [14] is T1, 80S Ribosome (Homo sapiens). Briefly: Binding affinity to RPS26 in human NCI-H358 cells at 1 uM by mass spectrometry based pull down assay. The assay is classed as cell-based.
Assay [15] addresses DNA mismatch repair protein Msh2 (Homo sapiens) (UniProt P43246). Kind of assay: Binding affinity to MSH2 in human NCI-H358 cells at 1 uM by mass spectrometry based pull down assay. The assay is classed as cell-based.
Assay [16] concerns the target Myosin regulatory light chain 12B (Homo sapiens) (UniProt O14950). Briefly: Binding affinity to MYL12B in human NCI-H358 cells at 1 uM by mass spectrometry based pull down assay. The class given is cell-based.
Assay [17] addresses BLOC-2 complex member HPS6 (Homo sapiens) (UniProt Q86YV9). Kind of assay: Binding affinity to HPS6 in human NCI-H358 cells at 1 uM by mass spectrometry based pull down assay. The assay is classed as cell-based.
Assay [18] concerns the target T3, Dual specificity mitogen-activated protein kinase kinase 6 (Homo sapiens) (UniProt P52564).
T3 sequence (whole entry): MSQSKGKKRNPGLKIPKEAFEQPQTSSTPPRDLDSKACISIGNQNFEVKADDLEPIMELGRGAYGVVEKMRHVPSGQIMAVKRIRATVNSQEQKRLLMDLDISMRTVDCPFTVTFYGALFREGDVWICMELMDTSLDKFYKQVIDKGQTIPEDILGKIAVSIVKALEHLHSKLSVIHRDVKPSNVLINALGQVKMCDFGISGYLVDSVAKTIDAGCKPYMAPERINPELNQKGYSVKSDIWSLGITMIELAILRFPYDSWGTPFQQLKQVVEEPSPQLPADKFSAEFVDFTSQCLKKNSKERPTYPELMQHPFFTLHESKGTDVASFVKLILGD
Kind of assay: Inhibition of MAP2K6 in human SKCO1 cells at 1 uM after 4 hrs using biotin labeled DVKPSNVLINALGQVK probe by mass-spectrometric analysis relative to control. The assay is classed as cell-based.

Assay [19] has as its target Dual specificity mitogen-activated protein kinase kinase 1 (Homo sapiens) (UniProt Q02750). Briefly: Inhibition of full length human MEK1 (1 to 393 residues) expressed in mammalian expression system assessed as enzyme activity at 1 uM by KINOMEScan assay relative to control. Further details: scale not given: the % may be the effect or the level left. Put shortly: (§1)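 In vitro ATP-site competition binding assay (KinomeScan) across a panel of 456 kinases. Compound was tested at 1 and 10 μM. The read-out is the binding inhibition score relative to control.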

Assay [20] addresses Activin receptor type-1 (Homo sapiens) (UniProt Q04771). Kind of assay: Inhibition of human ACVR1 (188 to 509 residues) expressed in bacterial expression system assessed as enzyme activity at 10 uM by KINOMEScan assay relative to control. Further details: scale not given: the % may be the effect or the level left. Put shortly: as §1

SMILES strings stand for the structures. Activity calls are given as the source filed them. The rule behind the calls is not given here.

The values that follow come from ChEMBL document CHEMBL4118021, “Studies of TAK1-centered polypharmacology with novel covalent TAK1 inhibitors” (Bioorg Med Chem, 2017).

Usually inhibition stands for how much of the control response was suppressed.

Sequence of Inosine-5'-monophosphate dehydrogenase 1 (Homo sapiens) (P20839 2-514 limits assumed): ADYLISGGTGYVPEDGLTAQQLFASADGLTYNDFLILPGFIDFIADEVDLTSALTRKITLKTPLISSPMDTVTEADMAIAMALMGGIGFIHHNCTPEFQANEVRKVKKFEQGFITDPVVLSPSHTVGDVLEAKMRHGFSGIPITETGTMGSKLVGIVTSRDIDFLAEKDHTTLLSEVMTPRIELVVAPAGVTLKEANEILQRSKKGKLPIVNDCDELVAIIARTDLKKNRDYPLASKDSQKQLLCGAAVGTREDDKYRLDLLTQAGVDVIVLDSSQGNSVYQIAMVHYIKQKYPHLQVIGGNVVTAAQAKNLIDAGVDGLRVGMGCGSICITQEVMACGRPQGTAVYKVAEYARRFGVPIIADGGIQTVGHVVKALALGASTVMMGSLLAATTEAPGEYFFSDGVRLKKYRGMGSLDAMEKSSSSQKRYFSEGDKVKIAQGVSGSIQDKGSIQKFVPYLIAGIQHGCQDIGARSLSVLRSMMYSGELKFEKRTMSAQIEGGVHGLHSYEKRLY
Sequence of Dual specificity mitogen-activated protein kinase kinase 1 (Homo sapiens) (Q02750 whole entry, the tested form may be a part): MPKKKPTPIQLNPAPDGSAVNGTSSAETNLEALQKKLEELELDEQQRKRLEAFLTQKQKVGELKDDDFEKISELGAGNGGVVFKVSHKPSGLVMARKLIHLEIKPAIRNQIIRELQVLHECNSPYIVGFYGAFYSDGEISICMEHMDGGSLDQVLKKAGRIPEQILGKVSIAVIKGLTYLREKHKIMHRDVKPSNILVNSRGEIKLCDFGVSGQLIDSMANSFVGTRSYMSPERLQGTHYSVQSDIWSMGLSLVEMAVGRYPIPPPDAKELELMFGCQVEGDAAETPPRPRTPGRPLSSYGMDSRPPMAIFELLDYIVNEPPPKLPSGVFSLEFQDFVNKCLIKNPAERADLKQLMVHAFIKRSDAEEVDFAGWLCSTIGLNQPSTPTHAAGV
Sequence of Fructose-2,6-bisphosphatase TIGAR (Homo sapiens) (Q9NQ88 whole entry): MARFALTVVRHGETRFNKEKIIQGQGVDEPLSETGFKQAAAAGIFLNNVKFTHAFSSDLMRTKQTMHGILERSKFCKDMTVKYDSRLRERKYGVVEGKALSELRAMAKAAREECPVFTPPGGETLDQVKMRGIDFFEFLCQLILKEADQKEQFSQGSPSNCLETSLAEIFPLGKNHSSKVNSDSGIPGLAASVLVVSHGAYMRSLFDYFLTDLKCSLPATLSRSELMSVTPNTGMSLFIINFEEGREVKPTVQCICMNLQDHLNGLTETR
Sequence of Activin receptor type-1 (Homo sapiens) (Q04771 whole entry, the tested form may be a part): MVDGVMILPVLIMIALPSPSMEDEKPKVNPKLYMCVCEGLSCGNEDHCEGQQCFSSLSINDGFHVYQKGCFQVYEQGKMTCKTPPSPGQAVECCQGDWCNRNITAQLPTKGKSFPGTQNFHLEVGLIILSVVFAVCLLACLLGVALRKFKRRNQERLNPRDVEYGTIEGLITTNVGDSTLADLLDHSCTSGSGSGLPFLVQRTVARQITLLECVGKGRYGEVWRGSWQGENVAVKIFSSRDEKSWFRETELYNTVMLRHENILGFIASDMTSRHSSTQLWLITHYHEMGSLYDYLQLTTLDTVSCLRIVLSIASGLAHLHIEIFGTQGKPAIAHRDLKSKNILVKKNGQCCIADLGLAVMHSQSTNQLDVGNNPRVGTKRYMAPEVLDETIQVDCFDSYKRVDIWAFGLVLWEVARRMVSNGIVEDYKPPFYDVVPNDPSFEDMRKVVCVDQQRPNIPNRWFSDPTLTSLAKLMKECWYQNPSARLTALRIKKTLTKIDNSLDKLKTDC
Sequence of DNA mismatch repair protein Msh2 (Homo sapiens) (P43246 whole entry): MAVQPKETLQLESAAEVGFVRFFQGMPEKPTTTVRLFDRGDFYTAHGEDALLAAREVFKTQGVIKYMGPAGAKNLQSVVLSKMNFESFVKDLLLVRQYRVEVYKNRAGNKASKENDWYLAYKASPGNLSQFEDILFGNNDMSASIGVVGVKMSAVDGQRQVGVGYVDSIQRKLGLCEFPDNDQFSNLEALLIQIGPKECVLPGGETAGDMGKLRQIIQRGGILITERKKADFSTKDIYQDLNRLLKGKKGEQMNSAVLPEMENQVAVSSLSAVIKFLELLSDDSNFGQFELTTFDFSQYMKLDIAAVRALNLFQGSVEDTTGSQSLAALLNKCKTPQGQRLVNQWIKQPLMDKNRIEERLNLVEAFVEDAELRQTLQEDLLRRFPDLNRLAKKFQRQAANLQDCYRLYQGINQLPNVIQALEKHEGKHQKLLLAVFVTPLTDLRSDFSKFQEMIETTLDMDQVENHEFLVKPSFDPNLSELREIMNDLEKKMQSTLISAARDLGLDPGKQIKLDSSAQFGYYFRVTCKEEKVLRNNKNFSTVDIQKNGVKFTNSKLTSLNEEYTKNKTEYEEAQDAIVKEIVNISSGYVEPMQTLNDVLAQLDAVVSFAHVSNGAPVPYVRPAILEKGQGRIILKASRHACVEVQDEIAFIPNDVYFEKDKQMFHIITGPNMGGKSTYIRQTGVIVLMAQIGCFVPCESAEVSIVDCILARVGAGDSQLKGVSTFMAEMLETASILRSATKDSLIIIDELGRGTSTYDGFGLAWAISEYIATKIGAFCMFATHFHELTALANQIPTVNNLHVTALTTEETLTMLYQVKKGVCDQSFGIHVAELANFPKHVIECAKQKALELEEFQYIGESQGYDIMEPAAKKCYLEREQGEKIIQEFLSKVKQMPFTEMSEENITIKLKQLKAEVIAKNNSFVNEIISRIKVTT
Sequence of Cyclin-dependent kinase 5 (Homo sapiens) (Q00535 whole entry, looked up): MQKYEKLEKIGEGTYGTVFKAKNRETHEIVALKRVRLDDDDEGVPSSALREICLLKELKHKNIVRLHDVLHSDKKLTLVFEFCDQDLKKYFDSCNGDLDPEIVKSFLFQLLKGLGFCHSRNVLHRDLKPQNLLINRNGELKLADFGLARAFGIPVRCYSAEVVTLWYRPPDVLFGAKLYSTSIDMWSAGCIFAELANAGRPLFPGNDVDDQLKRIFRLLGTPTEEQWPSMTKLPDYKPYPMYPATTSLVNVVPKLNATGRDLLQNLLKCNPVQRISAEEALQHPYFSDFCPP
Sequence of Heterogeneous nuclear ribonucleoprotein H2 (Homo sapiens) (P55795 whole entry): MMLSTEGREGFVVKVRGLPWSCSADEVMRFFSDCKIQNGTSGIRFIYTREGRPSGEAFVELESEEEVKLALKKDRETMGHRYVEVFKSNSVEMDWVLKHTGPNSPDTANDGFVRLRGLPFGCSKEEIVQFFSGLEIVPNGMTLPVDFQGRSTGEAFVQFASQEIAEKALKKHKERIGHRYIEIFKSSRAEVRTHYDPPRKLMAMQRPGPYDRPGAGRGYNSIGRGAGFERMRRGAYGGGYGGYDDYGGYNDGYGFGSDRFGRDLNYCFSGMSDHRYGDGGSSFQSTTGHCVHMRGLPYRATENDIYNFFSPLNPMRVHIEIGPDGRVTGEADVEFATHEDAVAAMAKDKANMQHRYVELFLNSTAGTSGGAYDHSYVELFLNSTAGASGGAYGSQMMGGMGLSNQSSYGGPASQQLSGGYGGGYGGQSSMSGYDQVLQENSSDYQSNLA
Sequence of ADP-ribose glycohydrolase OARD1 (Homo sapiens) (Q9Y530 whole entry): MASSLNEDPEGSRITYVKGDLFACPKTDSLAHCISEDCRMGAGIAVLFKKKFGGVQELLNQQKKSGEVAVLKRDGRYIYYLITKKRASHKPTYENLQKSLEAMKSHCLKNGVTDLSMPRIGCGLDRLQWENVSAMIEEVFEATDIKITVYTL
Sequence of Protein disulfide-isomerase A4 (Homo sapiens) (P13667 whole entry): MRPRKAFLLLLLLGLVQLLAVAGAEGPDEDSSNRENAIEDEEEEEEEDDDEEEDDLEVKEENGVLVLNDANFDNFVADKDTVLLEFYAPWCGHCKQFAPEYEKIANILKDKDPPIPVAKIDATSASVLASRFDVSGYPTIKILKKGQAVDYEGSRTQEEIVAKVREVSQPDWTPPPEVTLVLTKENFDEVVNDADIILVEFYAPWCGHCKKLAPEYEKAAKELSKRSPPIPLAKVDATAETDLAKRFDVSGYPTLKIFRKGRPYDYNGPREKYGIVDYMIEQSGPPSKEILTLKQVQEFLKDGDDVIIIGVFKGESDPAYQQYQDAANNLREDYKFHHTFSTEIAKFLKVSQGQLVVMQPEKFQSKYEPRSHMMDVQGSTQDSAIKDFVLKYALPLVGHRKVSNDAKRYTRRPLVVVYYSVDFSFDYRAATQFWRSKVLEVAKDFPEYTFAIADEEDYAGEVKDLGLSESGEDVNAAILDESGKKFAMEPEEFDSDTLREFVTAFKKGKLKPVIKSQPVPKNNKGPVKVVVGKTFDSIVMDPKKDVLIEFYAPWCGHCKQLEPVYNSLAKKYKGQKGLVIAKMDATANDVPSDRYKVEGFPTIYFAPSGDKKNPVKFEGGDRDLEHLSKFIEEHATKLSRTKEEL
Sequence of Eukaryotic translation initiation factor 3 subunit I (Homo sapiens) (Q13347 whole entry): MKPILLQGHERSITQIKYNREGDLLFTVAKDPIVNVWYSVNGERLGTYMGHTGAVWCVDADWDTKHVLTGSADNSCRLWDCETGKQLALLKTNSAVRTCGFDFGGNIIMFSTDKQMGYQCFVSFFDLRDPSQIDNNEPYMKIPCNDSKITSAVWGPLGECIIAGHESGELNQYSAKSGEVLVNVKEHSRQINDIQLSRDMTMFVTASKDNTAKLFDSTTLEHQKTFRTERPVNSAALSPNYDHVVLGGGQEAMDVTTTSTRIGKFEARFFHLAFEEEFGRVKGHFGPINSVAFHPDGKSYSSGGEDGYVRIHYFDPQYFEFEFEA
Sequence of Tropomyosin alpha-4 chain (Homo sapiens) (P67936 whole entry): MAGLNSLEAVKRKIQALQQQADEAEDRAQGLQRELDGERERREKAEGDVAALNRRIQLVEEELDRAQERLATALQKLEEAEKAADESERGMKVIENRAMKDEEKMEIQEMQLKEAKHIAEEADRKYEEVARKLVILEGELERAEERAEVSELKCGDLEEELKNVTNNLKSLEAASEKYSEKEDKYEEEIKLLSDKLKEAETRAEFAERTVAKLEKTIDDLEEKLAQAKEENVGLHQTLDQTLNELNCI
Sequence of Myosin regulatory light chain 12B (Homo sapiens) (O14950 whole entry): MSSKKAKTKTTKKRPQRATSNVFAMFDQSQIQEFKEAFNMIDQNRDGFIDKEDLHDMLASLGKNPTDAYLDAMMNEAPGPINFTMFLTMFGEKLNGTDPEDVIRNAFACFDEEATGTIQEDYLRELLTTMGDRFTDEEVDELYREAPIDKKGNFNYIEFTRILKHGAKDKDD

As to `C=CC(=O)Nc1ccccc1Nc1nc(Nc2ccc(N3CCN(CCOCCOCCOCCNC(=O)CCCC[C@@H]4SC[C@@H]5NC(=O)N[C@@H]54)CC3)cc2)ncc1Cl`, the result (in [1]; in [2]; in assay [3]; in assay [4]; in assay [5]; in the assay on NCI-H23 [6]) was Active. The outcome (in [7]; with NCI-H23 [8]; in assay [9]; in [10]; in [11]; in assay [12]) was Active. The result in assay [13], in assay [14], in assay [15], in assay [16] and in assay [17] was Active.
Molecule `COc1cc(O)c2c(c1)/C=C/C[C@H](O)[C@H](O)C(=O)/C=C\C[C@H](C)OC2=O` came in with an inhibition in assay [18] of 54.2%. For the same molecule, the Activity amounted to 0.65% in assay [19] and 1.9% in [20].
